Assay results taken from ChEMBL document CHEMBL3102720, “Structure-activity relationship study of permethyl ningalin B analogues as P-glycoprotein chemosensitizers” (J Med Chem, 2013).
The source made the active and inactive calls. The calls are words filed in the database; no cut-off is given here.

How the values were obtained:
[1] = target: T1, ATP-dependent translocase ABCB1 (Homo sapiens, UniProt P08183); assay: Modulation of p-gp (unknown origin) transfected in human MDA435/LCC6MDR cells assessed as potentiation of paclitaxel-induced cytotoxicity at 1 uM after 5 days by MTS assay relative to untreated control; type: cell-based; settings: 120 h
T1 sequence (P08183 whole entry): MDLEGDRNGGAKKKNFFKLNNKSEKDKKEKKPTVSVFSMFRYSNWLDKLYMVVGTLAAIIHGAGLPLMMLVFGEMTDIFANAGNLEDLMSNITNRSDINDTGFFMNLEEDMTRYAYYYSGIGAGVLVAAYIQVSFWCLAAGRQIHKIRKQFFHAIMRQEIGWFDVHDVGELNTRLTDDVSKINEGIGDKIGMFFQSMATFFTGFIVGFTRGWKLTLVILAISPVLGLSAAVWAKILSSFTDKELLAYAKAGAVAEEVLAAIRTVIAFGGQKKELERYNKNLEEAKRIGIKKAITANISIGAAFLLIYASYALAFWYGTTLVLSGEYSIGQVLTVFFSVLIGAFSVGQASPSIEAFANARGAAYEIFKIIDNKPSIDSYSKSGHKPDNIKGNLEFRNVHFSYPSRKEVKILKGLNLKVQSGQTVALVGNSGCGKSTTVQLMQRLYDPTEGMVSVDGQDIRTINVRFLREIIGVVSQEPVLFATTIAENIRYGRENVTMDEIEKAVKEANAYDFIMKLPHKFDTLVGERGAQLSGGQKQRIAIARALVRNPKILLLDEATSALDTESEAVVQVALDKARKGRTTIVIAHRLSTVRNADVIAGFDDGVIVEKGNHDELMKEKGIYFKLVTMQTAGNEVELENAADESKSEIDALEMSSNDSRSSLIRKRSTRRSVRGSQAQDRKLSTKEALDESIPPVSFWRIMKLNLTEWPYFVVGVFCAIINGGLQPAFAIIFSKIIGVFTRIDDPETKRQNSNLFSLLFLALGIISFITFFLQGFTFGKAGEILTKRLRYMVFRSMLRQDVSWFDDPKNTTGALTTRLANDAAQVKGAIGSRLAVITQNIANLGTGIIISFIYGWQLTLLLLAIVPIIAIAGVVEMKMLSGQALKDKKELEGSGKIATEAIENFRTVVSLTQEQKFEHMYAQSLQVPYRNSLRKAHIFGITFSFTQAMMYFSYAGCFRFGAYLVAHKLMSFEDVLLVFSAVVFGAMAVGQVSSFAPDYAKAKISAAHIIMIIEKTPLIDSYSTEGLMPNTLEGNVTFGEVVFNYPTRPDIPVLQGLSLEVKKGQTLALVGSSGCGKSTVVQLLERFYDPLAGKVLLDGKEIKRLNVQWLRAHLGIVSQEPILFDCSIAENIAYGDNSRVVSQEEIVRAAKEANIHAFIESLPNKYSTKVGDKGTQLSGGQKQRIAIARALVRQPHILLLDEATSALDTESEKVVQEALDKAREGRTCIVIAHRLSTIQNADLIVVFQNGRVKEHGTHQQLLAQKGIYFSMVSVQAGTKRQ
Procedure, shortened: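 6000 LCC6MDR or LCC6 cells per well co-incubated with paclitaxel with or without 1 μM modulator for 5 days at 37 °C. […] RF = IC50 without modulator divided by IC50 with modulator. N = 2–3 experiments; mean ± SEM.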

[2] = tested on: MDA-435/LCC6; assay: Induction of doxorubicin accumulation in human MDA435/LCC6 cells at 1 uM after 150 mins by spectrofluorometric analysis; type: functional, cell-based
Procedure, shortened: (§1)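 1 × 10^6 LCC6 or LCC6MDR cells incubated with 20 μM doxorubicin plus 1 μM analogue at 37 °C for 150 min; 0.1% DMSO served as negative control. Cells were washed with cold PBS and lysed in 0.75 M HCl/0.2% Triton X-100 in 2-propanol. Supernatant DOX fluorescence was read at ex 460/em 610 nm. N = 3–5 experiments; Student's t test.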

[3] = target: T1, ATP-dependent translocase ABCB1; assay: Modulation of p-gp (unknown origin) transfected in human MDA435/LCC6MDR cells assessed as induction of doxorubicin accumulation at 1 uM after 150 mins by spectrofluorometric analysis relative to control; type: cell-based; settings: 2.5 h; procedure, shortened: as §1
[4] = tested on: P-gp (unknown origin); assay: Therapeutic index, ratio of IC50 for mouse L929 cells to EC50 for modulation of p-gp (unknown origin) transfected in human MDA435/LCC6MDR cells assessed as reversal of paclitaxel resistance; type: cell-based; settings: read-out: Ratio IC50/EC50
Procedure, shortened: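 Therapeutic index = L929 cytotoxicity IC50 (10 000 cells, 3-day MTS) divided by EC50 for reversing paclitaxel resistance in LCC6MDR (5-day MTS co-incubation with modulator series). N = 2–5 experiments.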

[5] = Cytotoxicity against human MDA435/LCC6 cells assessed as growth inhibition after 3 days by MTS assay; type: functional, cell-based; settings: MDA-435/LCC6, 72 h
Procedure, shortened: (§2)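 10 000 cells per well exposed to a concentration series of analogue for 3 days at 37 °C. Growth read by MTS proliferation assay and IC50 determined. Cells were cultured in DMEM with 10% heat-inactivated FBS and penicillin/streptomycin at 37 °C under 5% CO2.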

[6] = tested on: L929; assay: Cytotoxicity against mouse L929 cells assessed as growth inhibition after 3 days by MTS assay; type: cell-based; settings: L929, 72 h; procedure, shortened: as §2
[7] = species: Homo sapiens; assay: Ratio of verapamil EC50 to compound EC50 for modulation of p-gp (unknown origin) transfected in human MDA435/LCC6MDR cells assessed as reversal of paclitaxel resistance; type: cell-based
[8] = Cytotoxicity against human MDA435/LCC6MDR cells assessed as growth inhibition after 3 days by MTS assay; type: functional, cell-based; settings: 72 h; procedure, shortened: as §2
[9] = target: T2, Broad substrate specificity ATP-binding cassette transporter ABCG2 (Homo sapiens, UniProt Q9UNQ0); assay: Modulation of BCRP (unknown origin) transfected in human HEK293/R2 cells assessed as potentiation of topotecan-induced cytotoxicity at 1 uM after 5 days by MTS assay relative to untreated control; type: cell-based; settings: hek293/r2, 120 h
T2 sequence (Q9UNQ0 whole entry): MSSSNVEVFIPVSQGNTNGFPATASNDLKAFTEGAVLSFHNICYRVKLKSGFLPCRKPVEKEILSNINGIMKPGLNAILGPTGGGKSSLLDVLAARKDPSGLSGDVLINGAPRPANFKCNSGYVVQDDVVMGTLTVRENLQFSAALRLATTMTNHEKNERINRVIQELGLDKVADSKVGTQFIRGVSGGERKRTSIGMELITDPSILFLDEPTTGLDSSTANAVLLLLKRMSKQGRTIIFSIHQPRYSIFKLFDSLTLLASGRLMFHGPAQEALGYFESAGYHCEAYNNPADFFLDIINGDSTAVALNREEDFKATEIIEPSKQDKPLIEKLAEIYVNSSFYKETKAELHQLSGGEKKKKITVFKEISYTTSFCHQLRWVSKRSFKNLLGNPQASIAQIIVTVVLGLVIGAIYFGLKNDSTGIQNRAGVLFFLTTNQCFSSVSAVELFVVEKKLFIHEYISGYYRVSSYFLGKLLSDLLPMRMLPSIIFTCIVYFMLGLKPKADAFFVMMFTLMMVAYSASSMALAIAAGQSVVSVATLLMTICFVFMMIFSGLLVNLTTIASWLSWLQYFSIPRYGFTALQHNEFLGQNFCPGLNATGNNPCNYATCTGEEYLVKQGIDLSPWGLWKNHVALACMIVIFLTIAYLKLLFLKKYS
Procedure, shortened: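 4500 HEK293/R2 or HEK293/pcDNA3.1 cells per well co-incubated with topotecan with or without 1 μM modulator for 5 days at 37 °C. Readout was MTS/PMS absorbance at 490 nm after 2 h. RF = IC50 without modulator divided by IC50 with modulator. N = 2–4 experiments.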

[10] = target: T1, ATP-dependent translocase ABCB1; assay: Inhibition of p-gp (unknown origin) transfected in human MDA435/LCC6MDR cells assessed as reversal of doxorubicin drug resistance relative to control; type: cell-based
[11] = target: Multidrug resistance-associated protein 1 (Homo sapiens, UniProt P33527); assay: Modulation of MRP1 (unknown origin) transfected in human 2008/MRP1 cells assessed as potentiation of doxorubicin-induced cytotoxicity at 1 uM after 5 days by MTS assay relative to untreated control; type: cell-based; settings: 2008/mrp1, 120 h
Multidrug resistance-associated protein 1, sequence (P33527 whole entry): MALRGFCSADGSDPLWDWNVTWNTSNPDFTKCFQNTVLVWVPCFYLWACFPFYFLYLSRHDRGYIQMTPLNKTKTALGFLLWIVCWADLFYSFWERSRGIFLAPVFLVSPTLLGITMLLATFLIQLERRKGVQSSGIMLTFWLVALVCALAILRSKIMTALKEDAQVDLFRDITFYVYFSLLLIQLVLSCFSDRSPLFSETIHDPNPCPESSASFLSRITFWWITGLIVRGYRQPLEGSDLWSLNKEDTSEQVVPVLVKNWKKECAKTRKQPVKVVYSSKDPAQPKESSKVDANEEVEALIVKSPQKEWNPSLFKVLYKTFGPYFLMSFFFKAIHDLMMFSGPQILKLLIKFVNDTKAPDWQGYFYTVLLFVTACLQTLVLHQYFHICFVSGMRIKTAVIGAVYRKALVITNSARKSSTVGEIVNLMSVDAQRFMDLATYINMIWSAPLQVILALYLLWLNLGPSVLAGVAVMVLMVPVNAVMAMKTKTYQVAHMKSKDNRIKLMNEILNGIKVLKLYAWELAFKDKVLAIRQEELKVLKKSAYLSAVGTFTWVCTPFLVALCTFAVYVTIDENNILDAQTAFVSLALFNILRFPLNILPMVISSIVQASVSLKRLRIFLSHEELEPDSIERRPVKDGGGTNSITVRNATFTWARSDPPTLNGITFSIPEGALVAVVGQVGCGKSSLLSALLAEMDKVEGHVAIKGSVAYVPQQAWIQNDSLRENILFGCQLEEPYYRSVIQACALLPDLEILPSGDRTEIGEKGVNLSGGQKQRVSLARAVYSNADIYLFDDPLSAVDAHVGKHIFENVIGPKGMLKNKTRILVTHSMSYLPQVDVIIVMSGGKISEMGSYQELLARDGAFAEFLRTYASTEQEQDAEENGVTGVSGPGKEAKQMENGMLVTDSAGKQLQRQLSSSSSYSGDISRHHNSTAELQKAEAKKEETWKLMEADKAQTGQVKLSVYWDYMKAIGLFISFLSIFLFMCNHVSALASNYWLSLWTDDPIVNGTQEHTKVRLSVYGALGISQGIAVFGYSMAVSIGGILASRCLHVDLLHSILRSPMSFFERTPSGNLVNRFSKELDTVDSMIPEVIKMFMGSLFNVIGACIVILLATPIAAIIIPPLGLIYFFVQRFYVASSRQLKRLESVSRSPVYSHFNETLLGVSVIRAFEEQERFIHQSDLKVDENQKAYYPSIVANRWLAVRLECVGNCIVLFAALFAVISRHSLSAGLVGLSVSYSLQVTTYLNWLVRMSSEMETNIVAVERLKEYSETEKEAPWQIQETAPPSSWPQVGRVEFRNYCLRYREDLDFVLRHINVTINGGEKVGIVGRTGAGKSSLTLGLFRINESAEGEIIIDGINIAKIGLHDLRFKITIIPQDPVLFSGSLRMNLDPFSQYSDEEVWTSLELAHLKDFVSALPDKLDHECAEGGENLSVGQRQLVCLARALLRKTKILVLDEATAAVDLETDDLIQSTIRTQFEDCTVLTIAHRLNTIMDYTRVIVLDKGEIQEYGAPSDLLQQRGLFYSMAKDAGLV

[12] = target: T1, ATP-dependent translocase ABCB1; assay: Modulation of p-gp (unknown origin) transfected in human MDA435/LCC6MDR cells assessed as increase in intracellular drug accumulation at 20 to 200 uM after 150 mins by reverse phase-HPLC analysis; type: cell-based; settings: 2.5 h
Procedure, shortened: (§3)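 3 × 10^6 LCC6 or LCC6MDR cells incubated with 20 or 200 μM analogue at 37 °C for 150 min. Cells were then pelleted, washed with cold PBS pH 7.4, lysed in 100% methanol by vortexing for 5 min and spun. The supernatant was analysed by reversed-phase C18 HPLC with UV-vis detection. N = 2 independent experiments.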

[13] = Drug uptake in human MDA435/LCC6 cells at 20 to 200 uM after 150 mins by reverse phase-HPLC analysis; type: ADME, cell-based; settings: mda-435/lcc6, 2.5 h; procedure, shortened: as §3
[14] = species: Homo sapiens; assay: Ratio of compound activity to verapamil activity for modulation of p-gp (unknown origin) transfected in human MDA435/LCC6MDR cells assessed as potentiation of paclitaxel-induced cytotoxicity; type: cell-based

| SMILES | fold change (FC) [1] | other results |
| --- | --- | --- |
| COc1ccc(C2=C(c3ccc(OC)c(OC)c3)C(=O)N(CCn3cnc4c(=O)n(C)c(=O)n(C)c43)C2=O)cc1OC | 1.2 |  |
| CCOc1cc(CN2C(=O)C(c3ccc(OC)c(OC)c3)=C(c3ccc(OC)c(OC)c3)C2=O)cc(OCC)c1OCC | 1.9 |  |
| C=CCOc1cc(CN2C(=O)C(c3ccc(OC)c(OC)c3)=C(c3cc(OC)c(OC)c(OC)c3)C2=O)cc(OCC=C)c1OCC=C | 6.8 |  |
| COc1ccc(C2=C(c3ccc(OC)c(OC)c3)C(=O)N(CCn3cnc4c(N)ncnc43)C2=O)cc1OC | 1.7 |  |
| CCOC(=O)CN1C(=O)C(c2ccc(OC)c(OC)c2)=C(c2ccc(OC)c(OC)c2)C1=O | 7 |  |
| COc1ccc(C2=C(c3cc(OC)c(OC)c(OC)c3)C(=O)N(CC(=O)c3ccc(OCc4ccccc4)cc3)C2=O)cc1OC | 16.8 |  |
| COc1ccc(C2=C(c3cc(OC)c(OC)c(OC)c3)C(=O)N(CC(=O)c3cc(OC)c(OC)c(OC)c3)C2=O)cc1OC | 3.8 |  |
| COc1ccc(C2=C(c3ccc(OC)c(OC)c3)C(=O)N(CC(=O)OC(C)(C)C)C2=O)cc1OC | 3.3 |  |
| COc1ccc(CCN2C(=O)C(c3ccc(OC)c(OC)c3)=C(c3cc(OC)c(OC)c(OC)c3)C2=O)cc1 | 12.7 |  |
| COc1ccc(C2=C(c3ccc(OC)c(OC)c3)C(=O)N(Cc3cc(OC(C)C)c(OC(C)C)c(OC(C)C)c3)C2=O)cc1OC | 8.5 |  |
| COc1ccc(CCN(C)CCCC(C#N)(c2ccc(OC)c(OC)c2)C(C)C)cc1OC (stereo not given) |  | Activity [2]: inactive |
| COc1ccc(CN2C(=O)C(c3ccc(OC)c(OC)c3)=C(c3cc(OC)c(OC)c(OC)c3)C2=O)cc1OC | 13.2 |  |
| COc1cc(C(=O)CN2C(=O)C(c3cc(OC)c(OC)c(OC)c3)=C(c3cc(OC)c(OC)c(OC)c3)C2=O)cc(OC)c1OC | 1.8 |  |
| COc1ccc(C(=O)CN2C(=O)C(c3ccc(OC)c(OC)c3)=C(c3cc(OC)c(OC)c(OC)c3)C2=O)cc1 | 7.2 |  |
| COc1ccc(C2=C(c3ccc(OC)c(OC)c3)C(=O)N(CC(=O)O)C2=O)cc1OC | 0.9 |  |
| COc1ccc(C2=C(c3ccc(OC)c(OC)c3)C(=O)N(CC(=O)c3ccc(OCc4ccccc4)cc3)C2=O)cc1OC | 10.4 |  |
| COc1ccc(CCN2C(=O)C(c3ccc(OC)c(OC)c3)=C(c3cc(OC)c(OC)c(OC)c3)C2=O)cc1OC | 4.6 |  |
| COc1ccc(C2=C(c3cc(OC)c(OC)c(OC)c3)C(=O)N(CC(=O)c3ccc(OCc4ccccc4)c(OC)c3)C2=O)cc1OC | 42.7 | fold change (FC) [3]: 2.3; selectivity ratio [4]: > 909; Activity [2]: inactive; IC50 [5]: > 100 µM; IC50 [6]: > 100 µM; Ratio EC50 [7]: 4.1; IC50 [8]: > 100 µM; fold change (FC) [9]: 8.2; fold change (FC) [10]: 5.6; fold change (FC) [11]: 1.2 |
| COc1ccc(C(=O)CN2C(=O)C(c3cc(OC)c(OC)c(OC)c3)=C(c3cc(OC)c(OC)c(OC)c3)C2=O)cc1 | 4.9 |  |
| COc1ccc(C2=C(c3ccc(OC)c(OC)c3)C(=O)N(CC(=O)c3cc(OC)c(OC)c(OC)c3)C2=O)cc1OC | 9.3 |  |
| COc1ccc(C(=O)CN2C(=O)C(c3cc(OC)c(OC)c(OC)c3)=C(c3cc(OC)c(OC)c(OC)c3)C2=O)cc1OC | 3.3 |  |
| C=CCOc1cc(CN2C(=O)C(c3ccc(OC)c(OC)c3)=C(c3ccc(OC)c(OC)c3)C2=O)cc(OCC=C)c1OCC=C | 3.8 |  |
| COc1ccc(C2=C(c3ccc(OC)c(OC)c3)C(=O)N(CC(=O)c3ccc(OCc4ccccc4)c(OC)c3)C2=O)cc1OC | 42.7 | fold change (FC) [3]: 2.2; selectivity ratio [4]: > 1070; Activity [12]: Active; Activity [2]: inactive; IC50 [5]: > 100 µM; IC50 [6]: > 100 µM; Ratio EC50 [7]: 4.8; Drug uptake [13]: Active; IC50 [8]: > 100 µM; fold change (FC) [9]: 6.9; fold change (FC) [10]: 5.6; fold change (FC) [11]: 1.1 |
| COc1ccc(C2=C(c3cc(OC)c(OC)c(OC)c3)C(=O)N(Cc3cc(OC)c(OC)c(OC)c3)C2=O)cc1OC | 7.4 |  |
| COc1ccc(C(=O)CN2C(=O)C(c3ccc(OC)c(OC)c3)=C(c3cc(OC)c(OC)c(OC)c3)C2=O)cc1OC | 5.1 |  |
| COc1ccc(C2=C(c3cc(OC)c(OC)c(OC)c3)C(=O)N(c3cc(OC)c(OC)c(OC)c3)C2=O)cc1OC | 1.5 |  |
| COc1ccc(CN2C(=O)C(c3ccc(OC)c(OC)c3)=C(c3cc(OC)c(OC)c(OC)c3)C2=O)cc1 | 18 | Ratio [14]: 4 |
